Laboratory results reported in ChEMBL document CHEMBL3616436, “Synthesis, cytotoxicity and antimicrobial activity of thiourea derivatives incorporating 3-(trifluoromethyl)phenyl moiety” (Eur J Med Chem, 2015).
Values after ≈ are worked out from the molar mass of the structure shown. Active and inactive are the calls of the source. The calls are words filed in the database; no cut-off is given here.

Experiments:
[1] = Cytotoxicity against African green monkey Vero 76 cells assessed as cell viability after 48 to 96 hrs by crystal violet staining; assay type: cell-based; conditions: chlorocebus sabaeus
[2] = system: Mycobacterium tuberculosis; test: Antimycobacterial activity against drug-sensitive Mycobacterium tuberculosis Spec. 192; assay type: functional
In short: (§1)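 Classical test-tube successive-dilution method in Youmans' modification of Proskauer and Beck liquid medium with 10% bovine serum. Inoculum came from 14-day cultures. DMSO stock was 10 mg/mL, diluted geometrically in medium. Tubes were incubated at 37 °C. Concentrations tested were 3.1, 6.2, 12.5, 25, 50 and 100 µg/ml. MIC is the minimum concentration inhibiting growth relative to compound-free tubes.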

Staphylococcus aureus [3] = test: Antimicrobial activity against Staphylococcus aureus ATCC 6538 after 18 hrs by twofold serial microdilution method; assay type: functional; conditions: ATCC 6538, 18 h
[4] = system: Staphylococcus epidermidis; test: Ratio of ciprofloxacin MIC to compound MIC for hospital methicillin-resistant Staphylococcus epidermidis 23/04 after 18 hrs by twofold serial microdilution method; assay type: functional
In short: (§2)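 Ratio of MICs for ciprofloxacin and test agent, each from twofold serial broth microdilution in Mueller-Hinton broth following CLSI guidelines. DMSO stock was diluted in sterile water to 0.125–512 µg/mL, with a final inoculum of 10^5 CFU/mL.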

Enterococcus faecalis = test: Antimicrobial activity against Enterococcus faecalis ATCC 29212 at 400 ug after 18 hrs by disc-diffusion method; assay type: functional; conditions: for zone of inhibition at 400 µg/disc: ATCC 29212, 18 h, read-out: IZ
In short: (§3)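 Disc diffusion on Mueller-Hinton II agar per CLSI; 9 mm paper discs loaded with 400 µg compound from DMSO solution, dried, placed on agar; growth inhibition zone diameter read after 18 h at 35°C.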

Staphylococcus aureus [5] = test: Antimicrobial activity against hospital methicillin-resistant Staphylococcus aureus 81/05 after 18 hrs by twofold serial microdilution method; assay type: functional; conditions: 81/05, 18 h
In short: (§4)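 Twofold serial microdilution in Mueller-Hinton broth. Compound stock was made in DMSO and diluted in sterile water. Tested range was 0.125–512 µg/mL. Final inoculum was 10^5 CFU/mL. Plates were incubated 18 h at 35 °C. MIC is the lowest concentration preventing visible growth.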

[6] = system: Staphylococcus epidermidis; test: Antimicrobial activity against hospital methicillin-resistant Staphylococcus epidermidis 23/04 after 18 hrs by twofold serial microdilution method; assay type: functional; conditions: 23/04, 18 h; in short: as §4
[7] = system: Vesicular stomatitis virus; test: Antiviral activity against Vesicular stomatitis virus ATCC VR 1540 infected in African green monkey Vero 76 cells assessed as reduction of virus-plaque formation after 2 days by crystal violet staining; assay type: functional, organism-based; conditions: ATCC VR 1540, Vero, 48 h
Staphylococcus aureus [8] = test: Ratio of ciprofloxacin MIC to compound MIC for hospital methicillin-resistant Staphylococcus aureus 80/05 after 18 hrs by twofold serial microdilution method; assay type: functional; in short: as §2
Staphylococcus aureus [9] = test: Antimicrobial activity against Staphylococcus aureus NCTC 4163 after 18 hrs by twofold serial microdilution method; assay type: functional; conditions: NCTC 4163, 18 h
Staphylococcus aureus [10] = test: Antimicrobial activity against hospital methicillin-resistant Staphylococcus aureus 79/05 after 18 hrs by twofold serial microdilution method; assay type: functional; conditions: 79/05, 18 h; in short: as §4
Staphylococcus aureus [11] = test: Ratio of ciprofloxacin MIC to compound MIC for hospital methicillin-resistant Staphylococcus aureus 53/05 after 18 hrs by twofold serial microdilution method; assay type: functional; in short: as §2
Staphylococcus aureus [12] = test: Antimicrobial activity against Staphylococcus aureus ATCC 25923 after 18 hrs by twofold serial microdilution method; assay type: functional; conditions: ATCC 25923, 18 h
Staphylococcus aureus [13] = test: Antimicrobial activity against hospital methicillin-resistant Staphylococcus aureus 573/11 after 18 hrs by twofold serial microdilution method; assay type: functional; conditions: 573/11, 18 h; in short: as §4
Bacillus subtilis = test: Antimicrobial activity against Bacillus subtilis ATCC 6633 at 400 ug after 18 hrs by disc-diffusion method; assay type: functional; conditions: ATCC 6633, 18 h, read-out: IZ; in short: as §3
Yellow fever virus = test: Antiviral activity against Yellow fever virus 17D infected in BHK cells assessed as protection against virus-induced cytopathogenicity after 3 to 4 days by MTT assay; assay type: functional, cell-based
[14] = system: Staphylococcus epidermidis; test: Antimicrobial activity against hospital methicillin-resistant Staphylococcus epidermidis 62/04 after 18 hrs by twofold serial microdilution method; assay type: functional; conditions: 62/04, 18 h; in short: as §4
[15] = system: Staphylococcus epidermidis; test: Antimicrobial activity against hospital methicillin-resistant Staphylococcus epidermidis 76/04 after 18 hrs by twofold serial microdilution method; assay type: functional; conditions: 76/04, 18 h; in short: as §4
Staphylococcus aureus [16] = test: Antimicrobial activity against Staphylococcus aureus ATCC 6538 at 400 ug after 18 hrs by disc-diffusion method; assay type: functional; conditions: ATCC 6538, 18 h, read-out: IZ; in short: as §3
Staphylococcus aureus [17] = test: Antimicrobial activity against hospital methicillin-resistant Staphylococcus aureus 80/05 after 18 hrs by twofold serial microdilution method; assay type: functional; conditions: 80/05, 18 h; in short: as §4
Coxsackievirus B5 = test: Antiviral activity against Human coxsackievirus B5 ATCC VR-29 infected in African green monkey Vero 76 cells assessed as reduction of virus-plaque formation after 3 days by crystal violet staining; assay type: functional, organism-based; conditions: Enterovirus B, ATCC VR-29, Vero, 72 h
In short: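 Plaque reduction: Vero-76 at 2x10^5 cells/well grown to confluent monolayers, infected 2 h at 50–100 PFU/well; after removing unadsorbed virus, overlay of D-MEM, 1% inactivated FBS, 0.75% methylcellulose with or without serial compound dilutions; 3 days at 37°C, fixed and stained with crystal violet in 50% ethanol, plaques counted; EC50 by linear regression.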

Staphylococcus aureus [18] = test: Antimicrobial activity against hospital methicillin-resistant Staphylococcus aureus 53/05 after 18 hrs by twofold serial microdilution method; assay type: functional; conditions: 53/05, 18 h; in short: as §4
[19] = system: Staphylococcus epidermidis; test: Antimicrobial activity against Staphylococcus epidermidis ATCC 35984 at 400 ug after 18 hrs by disc-diffusion method; assay type: functional; conditions: for zone of inhibition at 400 µg/disc: ATCC 35984, 18 h, read-out: IZ; in short: as §3
[20] = Cytotoxicity against bovine MDBK cells assessed as cell viability after 48 to 96 hrs by MTT assay; assay type: cell-based, Bos taurus; conditions: cattle
[21] = system: Staphylococcus epidermidis; test: Ratio of ciprofloxacin MIC to compound MIC for hospital methicillin-resistant Staphylococcus epidermidis 31/04 after 18 hrs by twofold serial microdilution method; assay type: functional; in short: as §2
[22] = system: Staphylococcus epidermidis; test: Ratio of ciprofloxacin MIC to compound MIC for hospital methicillin-resistant Staphylococcus epidermidis […]/[…] after 18 hrs by twofold serial microdilution method; assay type: functional, 16/04
[23] = system: Mycobacterium tuberculosis; test: Antimycobacterial activity against Mycobacterium tuberculosis H37Rv ATCC 25618; assay type: functional; in short: as §1
Staphylococcus aureus [24] = test: Antimicrobial activity against hospital methicillin-resistant Staphylococcus aureus 57/05 after 18 hrs by twofold serial microdilution method; assay type: functional; conditions: 57/05, 18 h; in short: as §4
[25] = system: Human immunodeficiency virus 1; test: Antiviral activity against HIV1 3B infected in human MT4 cells assessed as protection against virus-induced cytopathogenicity by MTT assay; assay type: functional, organism-based; conditions: Human immunodeficiency virus 1, 3B
[26] = system: Staphylococcus epidermidis; test: Antimicrobial activity against hospital methicillin-resistant Staphylococcus epidermidis 16/04 after 18 hrs by twofold serial microdilution method; assay type: functional; conditions: 16/04, 18 h; in short: as §4
[27] = system: Staphylococcus epidermidis; test: Antimicrobial activity against Staphylococcus epidermidis ATCC 35984 after 18 hrs by twofold serial microdilution method; assay type: functional; conditions: ATCC 35984, 18 h
[28] = Cytotoxicity against BHK cells assessed as cell viability after 48 to 96 hrs by MTT assay; assay type: cell-based, Mesocricetus auratus; conditions: hamster
[29] = system: Staphylococcus epidermidis; test: Antimicrobial activity against hospital methicillin-resistant Staphylococcus epidermidis 151/04 after 18 hrs by twofold serial microdilution method; assay type: functional; conditions: 151/04, 18 h; in short: as §4

Row | SMILES | CC50 [1] [µM] | MIC [2] [µg/mL] | MIC (Staphylococcus aureus [3]) [µg/mL] | Ratio [4] | MIC (Staphylococcus aureus [5]) [µg/mL] | MIC [6] [µg/mL] | EC50 [7] [µM] | Ratio (Staphylococcus aureus [8]) | MIC (Staphylococcus aureus [9]) [µg/mL] | MIC (Staphylococcus aureus [10]) [µg/mL] | Ratio (Staphylococcus aureus [11]) | MIC (Staphylococcus aureus [12]) [µg/mL] | MIC (Staphylococcus aureus [13]) [µg/mL] | zone of inhibition at 400 µg/disc (Bacillus subtilis) [mm] | EC50 (Yellow fever virus) [µM] | MIC [14] [µg/mL] | MIC [15] [µg/mL] | zone of inhibition at 400 µg/disc (Staphylococcus aureus [16]) [mm] | MIC (Staphylococcus aureus [17]) [µg/mL] | EC50 (Coxsackievirus B5) [µM] | further results
1 | FC(F)(F)c1cccc(NC(=S)Nc2ccc(Cl)cc2)c1 | 11 | > 100 | 8 (≈ 24.2 µM) | 128 | 16 (≈ 48.4 µM) | 16 (≈ 48.4 µM) | > 11 | 128 | 8 (≈ 24.2 µM) | 16 (≈ 48.4 µM) | 128 | 8 (≈ 24.2 µM) | 8 (≈ 24.2 µM) | 12 | > 10 | 16 (≈ 48.4 µM) | 8 (≈ 24.2 µM) | 13 | 16 (≈ 48.4 µM) | > 11 | inhibition zone (IZ) (Enterococcus faecalis): inactive; MIC (Staphylococcus aureus [18]): 16 µg/mL (≈ 48.4 µM); inhibition zone (IZ) [19]: inactive; CC50 [20]: 17 µM; Ratio [21]: 128; Ratio [22]: 128; MIC [23]: > 100 µg/mL; MIC (Staphylococcus aureus [24]): 16 µg/mL (≈ 48.4 µM); EC50 [25]: > 6.8 µM; MIC [26]: 16 µg/mL (≈ 48.4 µM); MIC [27]: 4 µg/mL (≈ 12.1 µM); CC50 [28]: 10 µM; MIC [29]: 8 µg/mL (≈ 24.2 µM)
2 | Fc1ccc(NC(=S)Nc2cccc(C(F)(F)F)c2)cc1Cl | 20 | 50 (≈ 143 µM) | 1 (≈ 2.87 µM) | 128 | 0.25 (≈ 0.717 µM) | 1 (≈ 2.87 µM) | > 20 | 128 | 1 (≈ 2.87 µM) | 1 (≈ 2.87 µM) | 128 | 1 (≈ 2.87 µM) | 0.5 (≈ 1.43 µM) | 30 | > 10 | 0.5 (≈ 1.43 µM) | 0.25 (≈ 0.717 µM) | 30 | 0.25 (≈ 0.717 µM) | > 20 | zone of inhibition at 400 µg/disc (Enterococcus faecalis): 20 mm; MIC (Staphylococcus aureus [18]): 1 µg/mL (≈ 2.87 µM); zone of inhibition at 400 µg/disc [19]: 27 mm; CC50 [20]: 11 µM; Ratio [21]: 128; Ratio [22]: 128; MIC [23]: 50 µg/mL (≈ 143 µM); MIC (Staphylococcus aureus [24]): 1 µg/mL (≈ 2.87 µM); EC50 [25]: > 8 µM; MIC [26]: 1 µg/mL (≈ 2.87 µM); MIC [27]: 2 µg/mL (≈ 5.73 µM); CC50 [28]: 10 µM; MIC [29]: 2 µg/mL (≈ 5.73 µM)
3 | FC(F)(F)c1cccc(NC(=S)Nc2cccc(Br)c2)c1 | 14 | > 100 | 1 (≈ 2.67 µM) | 128 | 1 (≈ 2.67 µM) | 2 (≈ 5.33 µM) | > 14 | 128 | 1 (≈ 2.67 µM) | 0.5 (≈ 1.33 µM) | 128 | 1 (≈ 2.67 µM) | 0.25 (≈ 0.666 µM) | 26 | > 10 | 1 (≈ 2.67 µM) | 1 (≈ 2.67 µM) | 29 | 0.5 (≈ 1.33 µM) | > 14 | zone of inhibition at 400 µg/disc (Enterococcus faecalis): 18 mm; MIC (Staphylococcus aureus [18]): 1 µg/mL (≈ 2.67 µM); zone of inhibition at 400 µg/disc [19]: 27 mm; CC50 [20]: 10 µM; Ratio [21]: 128; Ratio [22]: 128; MIC [23]: 100 µg/mL (≈ 267 µM); MIC (Staphylococcus aureus [24]): 1 µg/mL (≈ 2.67 µM); EC50 [25]: > 9.2 µM; MIC [26]: 2 µg/mL (≈ 5.33 µM); MIC [27]: 2 µg/mL (≈ 5.33 µM); CC50 [28]: 10 µM; MIC [29]: 2 µg/mL (≈ 5.33 µM)
4 | FC(F)(F)c1cccc(NC(=S)NCCc2ccccc2)c1 | 46 | 100 (≈ 308 µM) | 8 (≈ 24.7 µM) | 128 | 16 (≈ 49.3 µM) | 8 (≈ 24.7 µM) | > 46 | 128 | 8 (≈ 24.7 µM) | 16 (≈ 49.3 µM) | 128 | 8 (≈ 24.7 µM) | 16 (≈ 49.3 µM) | 16 | > 29 | 8 (≈ 24.7 µM) | 8 (≈ 24.7 µM) | 15 | 8 (≈ 24.7 µM) | > 46 | inhibition zone (IZ) (Enterococcus faecalis): inactive; MIC (Staphylococcus aureus [18]): 8 µg/mL (≈ 24.7 µM); zone of inhibition at 400 µg/disc [19]: 17 mm; CC50 [20]: 48 µM; Ratio [21]: 128; Ratio [22]: 128; MIC [23]: 50 µg/mL (≈ 154 µM); MIC (Staphylococcus aureus [24]): 8 µg/mL (≈ 24.7 µM); EC50 [25]: > 8.8 µM; MIC [26]: 8 µg/mL (≈ 24.7 µM); MIC [27]: 8 µg/mL (≈ 24.7 µM); CC50 [28]: 29 µM; MIC [29]: 16 µg/mL (≈ 49.3 µM)
